Results: ChEMBL document CHEMBL4706573, “Synthesis and evaluation of thiophene based small molecules as potent inhibitors of Mycobacterium tuberculosis” (Eur J Med Chem, 2020)
Values after ≈ are worked out from the molar mass of the structure shown. Active and inactive are the calls of the source. No cut-off for these calls is given here.

Legend:
[1] = system: Mycobacterium tuberculosis; test: Antimycobacterial activity against Mycobacterium tuberculosis expressing pMV306 after 10 to 14 days; assay type: functional, organism-based; conditions: time 10-14 day
Outline: (§1)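 MIC99 determined in whole cells, tested in triplicate with INH as the positive control. Strains were wild-type, pMV306, pMV306-pks13 and INH-resistant mc2 497. Susceptibility was scored relative to the parental strain: S where the MIC99 was at most 2x the parental MIC99.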

THP-1 = test: Cytotoxicity against human THP-1 cells assessed as reduction in cell viability measured after 96 hrs by WST1 assay; assay type: cell-based; conditions: thp-1, 96 h
Outline: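 THP-1 cells seeded at 20,000/well with 20 ng/ml PMA for 48 h. Cells then washed and rested 24 h in RPMI with 10% FBS. Drug dilutions in RPMI complete medium added in triplicate for 96 h. Viability read by WST-1 reagent after a 30 min incubation.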

[2] = system: Mycobacterium tuberculosis; test: Antimycobacterial activity against Mycobacterium tuberculosis expressing pMV306-pks13 after 10 to 14 days; assay type: functional, organism-based; conditions: time 10-14 day; outline: as §1
[3] = system: Mycobacterium tuberculosis; test: Antimycobacterial activity against Mycobacterium tuberculosis H37Rv after 10 to 14 days; assay type: functional; conditions: time 10-14 day; outline: as §1
[4] = system: Mycobacterium tuberculosis; test: Antimycobacterial activity against Mycobacterium tuberculosis infected in human THP-1 cells assessed as reduction in intracellular bacterial growth at 10 times MIC99 incubated for 4 days followed by 10-fold serial dilution and measured after 3 to 4 weeks relative to control; assay type: functional; conditions: time 32 day
Outline: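 THP-1 cells infected and then washed twice with 1x PBS. Infected macrophages overlaid with RPMI containing drug for 4 days. Lysed on day 0 and day 4 with 1x PBST (0.1% Triton X-100). Tenfold serial dilutions plated on MB 7H11 agar, incubated at 37 °C for 3-4 weeks, then CFU counted. INH used as control.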

[5] = system: Mycobacterium tuberculosis; test: Antimycobacterial activity against early-logarithmic cultures of Mycobacterium tuberculosis H37Rv assessed as reduction in bacterial load at 10 times MIC99 incubated for 7 days followed by 10-fold serial dilution and measured after 2 to 4 weeks; assay type: functional; conditions: time 2-5 weeks
Outline: (§2)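 Early-logarithmic culture (OD600nm ~0.2) exposed to 10x MIC99 for 7 days. Bacteria then counted as CFU and compared with untreated samples. INH used as control.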

[6] = system: Mycobacterium tuberculosis; test: Antimycobacterial activity against Mycobacterium tuberculosis H37Rv assessed as FICI in presence of pretomanid by checkerboard assay; assay type: functional
Outline: (§3)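 Two-drug checkerboard: lead compound serially diluted twofold along one axis, cross-diluted twofold with a TB drug (RIF, INH, LEVO, BDQ or PA-824) to form combinations. FICI calculated for each combination.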

[7] = system: Mycobacterium tuberculosis; test: Ratio of MIC99 for antimycobacterial activity against Mycobacterium tuberculosis H37Rv to MIC99 for antimycobacterial activity against Mycobacterium tuberculosis H37Rv in presence of bedaquiline; assay type: functional; outline: as §3
[8] = system: Mycobacterium tuberculosis; test: Antimycobacterial activity against Mycobacterium tuberculosis H37Rv assessed as FICI in presence of levofloxacin by checkerboard assay; assay type: functional; outline: as §3
[9] = system: Mycobacterium tuberculosis; test: Antimycobacterial activity against Mycobacterium tuberculosis H37Rv assessed as FICI in presence of bedaquiline by checkerboard assay; assay type: functional; outline: as §3
[10] = system: Mycobacterium tuberculosis; test: Antimycobacterial activity against Mycobacterium tuberculosis H37Rv assessed as FICI in presence of rifampicin by checkerboard assay; assay type: functional; outline: as §3
[11] = system: Mycobacterium tuberculosis; test: Antimycobacterial activity against Mycobacterium tuberculosis H37Rv assessed as FICI in presence of isoniazid by checkerboard assay; assay type: functional; outline: as §3
[12] = system: Mycobacterium tuberculosis; test: Antimycobacterial activity against early-logarithmic cultures of Mycobacterium tuberculosis H37Rv assessed as bacterial killing at 10 times MIC99 incubated for 7 days followed by 10-fold serial dilution and measured after 2 to 4 weeks; assay type: functional; conditions: time 2-5 weeks; outline: as §2
[13] = system: Mycobacterium tuberculosis; test: Antimycobacterial activity against Mycobacterium tuberculosis H37Ra measured up to 7 days; assay type: functional; conditions: 168 h, time day <=7
[14] = system: Mycobacterium tuberculosis; test: Antimycobacterial activity against Mycobacterium tuberculosis H37Rv; assay type: functional
[15] = Inhibition of N-terminal His-tagged Mycobacterium tuberculosis PtpB expressed in Escherichia coli BL21 (DE3)-CodonPlus cells using DiFMUP as substrate measured after 45 mins by spectrofluorimetric method

Row | Structure (SMILES) | Activity (THP-1) [µM] | MIC99 [3] [µM] | other results
1 | COC(=O)c1cc(-c2ccc(F)cc2)sc1NC(=O)CCl | > 50 | 0.78 (≈ 0.256 µg/mL) | Activity [1]: Active; Activity [2]: Active
2 | COC(=O)c1cc(-c2ccccc2)sc1NC(=O)CCl | > 50 | 0.19 (≈ 0.0589 µg/mL) | fold change (FC) [4]: 5; FC [5]: 10; fractional inhibitory concentration index (FICI) [6]: 0.625; Ratio [7]: 8; fractional inhibitory concentration index (FICI) [8]: 0.562; Activity [1]: Active; fractional inhibitory concentration index (FICI) [9]: 0.25; fractional inhibitory concentration index (FICI) [10]: 0.625; Activity [2]: Active; fractional inhibitory concentration index (FICI) [11]: 0.562
3 | COC(=O)c1cc(-c2ccc(F)cc2)sc1NC(=O)N1CCCCC1 | > 50 | > 10 | –
4 | COC(=O)c1cc(-c2cc3ccccc3s2)sc1NC(=O)CCl | > 50 | 0.78 (≈ 0.285 µg/mL) | Activity [1]: Active; Activity [2]: Active
5 | NNC(=O)c1ccncc1 [ISONIAZID] | > 50 | 0.19 (≈ 0.0261 µg/mL) | fold change (FC) [4]: 200; Activity [1]: Active; Activity [12]: >4 log10CFU; Activity [2]: Active
6 | CCOC(=O)c1cc(-c2ccccc2)sc1N | > 50 | > 10 | –
7 | CCOC(=O)c1cc(-c2ccccc2)sc1NC(=O)N(CC)CC | > 50 | 3.12 (≈ 1.08 µg/mL) | –
8 | COc1ccc([C@@H](c2ccc(OCCN(C(C)C)C(C)C)cc2)c2cccs2)cc1 | – | – | MIC [13]: 3.12 µM (≈ 1.32 µg/mL)
9 | COC(=O)c1ccsc1NC(=O)CCl | > 50 | 0.19 (≈ 0.0444 µg/mL) | fold change (FC) [4]: 2.5; FC [5]: 10; fractional inhibitory concentration index (FICI) [6]: 1; Ratio [7]: 4; fractional inhibitory concentration index (FICI) [8]: 0.562; Activity [1]: Active; fractional inhibitory concentration index (FICI) [9]: 0.5; fractional inhibitory concentration index (FICI) [10]: 0.75; Activity [2]: Active; fractional inhibitory concentration index (FICI) [11]: 0.75
10 | CCOC(=O)c1cc(-c2ccccc2)sc1NC(C)=O | > 50 | > 10 | –
11 | COC(=O)c1cc(-c2ccc(F)cc2)sc1NC(=O)N1CCCC1 | > 50 | > 10 | –
12 | COC(=O)c1cc(-c2cc(F)cc(F)c2)sc1NC(=O)CCl | > 50 | 0.78 (≈ 0.27 µg/mL) | Activity [1]: Active; Activity [2]: Active
13 | CCOC(=O)c1cc(-c2ccccc2)sc1NC(N)=O | > 50 | > 10 | –
14 | CCOC(=O)c1cc(-c2ccccc2)sc1NC(=O)Cc1ccccc1 | > 50 | > 10 | –
15 | CCOC(=O)c1cc(-c2ccccc2)sc1NC(=O)NC(C)C | > 50 | 1.56 (≈ 0.519 µg/mL) | –
16 | CO[C@H]1/C=C/O[C@@]2(C)Oc3c(C)c(O)c4c(O)c(c(/C=N/N5CCN(C)CC5)c(O)c4c3C2=O)NC(=O)/C(C)=C\C=C\[C@H](C)[C@H](O)[C@@H](C)[C@@H](O)[C@@H](C)[C@H](OC(C)=O)[C@@H]1C [RIFAMPIN] | – | 0.007 (≈ 0.00576 µg/mL) | –
17 | COC(=O)c1cc(-c2ccc(F)cc2)sc1NC(=O)NC(C)C | > 50 | > 10 | –
18 | COC(=O)c1cc(-c2ccc(C(F)(F)F)cc2)sc1NC(=O)CCl | > 50 | 0.39 (≈ 0.147 µg/mL) | Activity [1]: Active; Activity [2]: Active
19 | COC(=O)c1cc(-c2cccc(F)c2)sc1NC(=O)CCl | > 50 | 0.19 (≈ 0.0623 µg/mL) | Activity [1]: Active; Activity [2]: Active
20 | CCOC(=O)c1cc(-c2ccccc2)sc1NC(=O)c1ccc(F)cc1 | > 50 | > 10 | –

Row | Structure (SMILES) | Activity (THP-1) [µM] | MIC99 [3] [µM] | other results
21 | CCOC(=O)c1cc(-c2ccccc2)sc1NC(=O)N1CCN(C)CC1 | > 50 | > 10 | –
22 | CCOC(=O)c1cc(-c2ccccc2)sc1NC(=O)c1ccc(C#N)cc1 | > 50 | > 10 | –
23 | CCOC(=O)c1c(NC(=O)c2c(F)c(F)c(F)c(F)c2F)sc2c1CCCCC2 | – | – | MIC [14]: 1 µM (≈ 0.433 µg/mL)
24 | CCOC(=O)c1cc(-c2ccccc2)sc1NC(=O)c1cccnc1 | > 50 | > 10 | –
25 | CCOC(=O)c1cc(-c2ccccc2)sc1NC(=O)c1ccccc1 | > 50 | > 10 | –
26 | CCOC(=O)c1cc(-c2ccccc2)sc1NC(=O)Nc1ccccc1 | > 50 | > 10 | –
27 | CCN(CC)C(=O)Nc1sc(-c2ccc(F)cc2)cc1C(=O)OC | > 50 | > 10 | –
28 | CCOC(=O)c1cc(-c2ccccc2)sc1NC(=O)c1ccc(C)cc1 | > 50 | > 10 | –
29 | COC(=O)c1cc(-c2ccc(F)cc2)sc1NC(=O)NC1CC1 | > 50 | > 10 | –
30 | CCOC(=O)c1cc(-c2ccccc2)sc1NC(=O)NCc1ccccc1 | > 50 | > 10 | –
31 | CCOC(=O)c1cc(-c2ccccc2)sc1NC(=O)NC1CC1 | > 50 | 1.56 (≈ 0.515 µg/mL) | –
32 | CCOC(=O)c1cc(-c2ccccc2)sc1NC(=O)N1CCCC1 | > 50 | > 10 | –
33 | CCOC(=O)c1cc(-c2ccccc2)sc1NC(=O)N1CCOCC1 | > 50 | > 10 | –
34 | CCOC(=O)c1cc(-c2ccccc2)sc1NC(=O)N1CCCCC1 | > 50 | > 10 | –
35 | CCOC(=O)c1cc(-c2ccccc2)sc1NC(=O)NC | > 50 | > 10 | –
36 | CCOC(=O)c1cc(-c2ccccc2)sc1NC(=O)N(C)C | > 50 | > 10 | –
37 | O=C(O)C(=O)N(Cc1cccc(Cl)c1)Cc1ccc(S(=O)(=O)NCCC(c2ccccc2)c2ccccc2)s1 | – | – | IC50 [15]: 400 nM
38 | CCOC(=O)c1cc(-c2ccccc2)sc1NC(=O)CBr | > 50 | 0.78 (≈ 0.287 µg/mL) | Activity [1]: Active; Activity [2]: Active
39 | CCOC(=O)c1c(NC(=O)c2c(F)c(F)c(F)c(F)c2F)sc(C(N)=O)c1C | – | – | MIC [14]: 0.5 µM (≈ 0.211 µg/mL)
